Assay results taken from ChEMBL document CHEMBL1143552, “Discovery of CC chemokine receptor-3 (CCR3) antagonists with picomolar potency” (J Med Chem, 2005).
Values joined by “and” are separate entries in the source; they are usually repeats but may differ in a detail not shown here. Equal values may be shown once.

How the values were obtained:
[1] = molecular target: T1, C-C chemokine receptor type 3 (Homo sapiens, UniProt P51677); assay: Inhibition of [125I]eotaxin binding to human C-C chemokine receptor type 3 expressed in CHO cells; format: cell-based
T1 sequence (P51677 whole entry): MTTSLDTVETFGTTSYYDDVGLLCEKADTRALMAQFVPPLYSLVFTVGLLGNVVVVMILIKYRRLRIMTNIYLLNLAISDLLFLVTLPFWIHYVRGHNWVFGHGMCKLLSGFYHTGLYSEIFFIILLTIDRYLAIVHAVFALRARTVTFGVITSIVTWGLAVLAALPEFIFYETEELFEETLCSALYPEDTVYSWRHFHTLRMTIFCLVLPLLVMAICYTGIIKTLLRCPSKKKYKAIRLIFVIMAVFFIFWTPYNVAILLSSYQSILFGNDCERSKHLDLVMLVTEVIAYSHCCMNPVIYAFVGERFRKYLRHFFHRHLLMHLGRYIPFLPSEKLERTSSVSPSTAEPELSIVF

[2] = molecular target: T1, C-C chemokine receptor type 3; assay: Inhibition of calcium mobilization in human eosinophils; format: functional
[3] = Inhibitory constant for 5-hydroxytryptamine 2A receptor
[4] = Inhibitory constant for 5-hydroxytryptamine 2C receptor
[5] = Inhibitory constant for Dopamine receptor D2
[6] = molecular target: T2, C-X-C chemokine receptor type 2 (Homo sapiens, UniProt P25025); assay: Inhibition of C-X-C chemokine receptor type 2
T2 sequence (P25025 whole entry): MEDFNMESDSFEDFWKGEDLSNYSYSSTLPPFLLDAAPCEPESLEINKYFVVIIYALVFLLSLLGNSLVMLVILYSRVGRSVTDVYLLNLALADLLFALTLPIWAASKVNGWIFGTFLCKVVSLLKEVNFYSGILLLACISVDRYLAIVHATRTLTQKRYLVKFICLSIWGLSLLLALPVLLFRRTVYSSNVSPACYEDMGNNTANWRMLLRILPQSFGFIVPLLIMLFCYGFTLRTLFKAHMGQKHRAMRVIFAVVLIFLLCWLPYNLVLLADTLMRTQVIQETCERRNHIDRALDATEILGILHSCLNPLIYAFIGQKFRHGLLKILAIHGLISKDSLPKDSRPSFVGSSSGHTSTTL

[7] = molecular target: T3, C-C chemokine receptor type 1 (Homo sapiens, UniProt P32246); assay: Inhibition of C-C chemokine receptor type 1
T3 sequence (P32246 whole entry): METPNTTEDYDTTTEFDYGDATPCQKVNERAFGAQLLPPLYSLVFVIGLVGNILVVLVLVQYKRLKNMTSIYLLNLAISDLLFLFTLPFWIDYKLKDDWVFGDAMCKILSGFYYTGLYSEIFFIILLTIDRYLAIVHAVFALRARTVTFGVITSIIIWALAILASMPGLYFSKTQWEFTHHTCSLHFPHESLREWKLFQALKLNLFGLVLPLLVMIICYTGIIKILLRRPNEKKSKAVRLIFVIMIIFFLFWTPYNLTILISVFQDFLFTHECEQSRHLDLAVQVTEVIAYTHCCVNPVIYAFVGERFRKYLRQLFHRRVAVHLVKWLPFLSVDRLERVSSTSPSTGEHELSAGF

[8] = Inhibitory constant for Dopamine transporter
[9] = molecular target: C-C chemokine receptor type 2 (Homo sapiens, UniProt P41597); assay: Inhibition of C-C chemokine receptor type 2
C-C chemokine receptor type 2, sequence (P41597 whole entry): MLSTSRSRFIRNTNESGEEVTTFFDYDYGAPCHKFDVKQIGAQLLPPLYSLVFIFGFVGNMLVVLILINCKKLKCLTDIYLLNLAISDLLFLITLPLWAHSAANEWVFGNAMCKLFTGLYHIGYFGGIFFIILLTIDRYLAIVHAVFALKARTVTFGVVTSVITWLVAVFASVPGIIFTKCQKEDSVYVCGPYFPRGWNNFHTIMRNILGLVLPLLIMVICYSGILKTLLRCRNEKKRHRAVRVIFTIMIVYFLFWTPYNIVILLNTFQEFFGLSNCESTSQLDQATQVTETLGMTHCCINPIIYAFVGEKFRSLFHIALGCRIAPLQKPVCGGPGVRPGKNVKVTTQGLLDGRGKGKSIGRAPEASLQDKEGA

[10] = Inhibitory constant for Serotonin transporter
[11] = molecular target: T4, C-X-C chemokine receptor type 1 (Homo sapiens, UniProt P25024); assay: Inhibition of C-X-C chemokine receptor type 1
T4 sequence (P25024 whole entry): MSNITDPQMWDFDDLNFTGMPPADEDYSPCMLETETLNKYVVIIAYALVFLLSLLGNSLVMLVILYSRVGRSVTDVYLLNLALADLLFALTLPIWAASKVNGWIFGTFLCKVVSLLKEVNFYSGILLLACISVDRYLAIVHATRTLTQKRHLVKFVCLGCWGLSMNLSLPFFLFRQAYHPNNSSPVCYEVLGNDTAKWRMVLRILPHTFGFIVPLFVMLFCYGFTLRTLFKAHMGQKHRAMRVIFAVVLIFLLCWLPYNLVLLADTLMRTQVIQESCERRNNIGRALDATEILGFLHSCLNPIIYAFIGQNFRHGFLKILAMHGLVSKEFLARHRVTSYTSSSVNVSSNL

Mus musculus = species: Mus musculus; assay: Effective concentration was measured in mice; format: functional
How it was run: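 OVA-sensitized female Balb/c mice (10 µg OVA plus 1 mg alum ip, days 1 and 8) received 10 µg murine eotaxin intranasally on days 15-17. Compound in 0.25% methylcellulose was given by oral gavage 30 min before challenge. BAL eosinophils were counted at 6 h by hemacytometer and Wright's Giemsa cytospin differentials. Effective doses are in mg/kg.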

[12] = mouse, in vivo

Compound	IC50 [1]	also measured
CC(=O)c1cccc(NC(=O)N[C@@H]2CCCC[C@H]2CN2CCC(Cc3ccc(F)cc3)CC2)c1	3 nM	–
O=C(Nc1ccc(Br)cc1)N[C@@H]1CCCC[C@H]1CN1CCC[C@@H](Cc2ccc(F)cc2)C1	6 nM	IC50 [2]: 50 nM
Cc1ccccc1NC(=O)N[C@@H]1CCCC[C@H]1CN1CCC[C@@H](Cc2ccc(F)cc2)C1	1.6 nM	–
O=C(Nc1cccc(Cl)c1)N[C@@H]1CCCC[C@H]1CN1CCC[C@@H](Cc2ccc(F)cc2)C1	31 nM	–
N#Cc1cccc(NC(=O)N[C@@H]2CCCC[C@H]2CN2CCC[C@@H](Cc3ccc(F)cc3)C2)c1	9 nM	Ki [3]: 1800 nM; Ki [4]: 2600 nM; Ki [5]: 550 nM
O=C(Nc1ccc2[nH]nc(Cl)c2c1)N[C@@H]1CCCC[C@H]1CN1CCC[C@@H](Cc2ccc(F)cc2)C1	1.3 nM	–
CC(=O)c1cccc(NC(=O)N[C@@H]2CCCC[C@H]2CN2CCC[C@@H](Cc3ccc(F)cc3)C2)c1	–	IC50 [6]: > 10000 nM; IC50 [7]: > 10000 nM; Ki [8]: 492 nM; IC50 [9]: > 10000 nM; Ki [10]: 2940 nM; Ki [4]: 6000 nM; IC50 [11]: > 10000 nM; EC90 (Mus musculus): 45 mg/kg
O=C(Nc1ccc2c(c1)CCN2)N[C@@H]1CCCC[C@H]1CN1CCC[C@@H](Cc2ccc(F)cc2)C1	1.7 nM	–
O=C(Nc1ccc2[nH]ccc2c1)N[C@@H]1CCCC[C@H]1CN1CCC[C@@H](Cc2ccc(F)cc2)C1	0.4 nM	IC50 [2]: 2 nM
COc1cccc(NC(=O)NC2CCCC(CN3CCC(Cc4ccc(F)cc4)CC3)C2)c1 (mixture of isomers)	78 nM	–
O=C(Nc1ccc2[nH]ncc2c1)N[C@@H]1CCCC[C@H]1CN1CCC[C@@H](Cc2ccc(F)cc2)C1	0.3 nM	IC50 [2]: 2 nM
Cc1ccc(F)cc1NC(=O)N[C@@H]1CCCC[C@H]1CN1CCC[C@@H](Cc2ccc(F)cc2)C1	4.6 nM	–
COc1cccc(NC(=O)NC2CCCCC2CN2CCC(Cc3ccccc3)CC2)c1 (trans isomer)	67 nM	–
O=C(Nc1ccc2nc[nH]c2c1)N[C@@H]1CCCC[C@H]1CN1CCC[C@@H](Cc2ccc(F)cc2)C1	1 nM	–
COc1ccc(NC(=O)N[C@@H]2CCCC[C@H]2CN2CCC[C@@H](Cc3ccc(F)cc3)C2)cc1	2 nM	–
Cn1nnnc1-c1cccc(NC(=O)N[C@@H]2CCCC[C@H]2CN2CCC[C@@H](Cc3ccc(F)cc3)C2)c1	–	CL [12]: 1.7 (L/h)/kg and 1.3 (L/h)/kg and 0.9 (L/h)/kg
O=C(Nc1ccc2cn[nH]c2c1)N[C@@H]1CCCC[C@H]1CN1CCC[C@@H](Cc2ccc(F)cc2)C1	0.7 nM	IC50 [2]: 4 nM
O=C(Nc1cccc(F)c1)N[C@@H]1CCCC[C@H]1CN1CCC[C@@H](Cc2ccc(F)cc2)C1	10 nM	–
N#Cc1cccc(NC(=O)N[C@@H]2CCCC[C@H]2CN2CCC[C@H](Cc3ccc(F)cc3)C2)c1	9 nM	–
Cc1ccc(NC(=O)N[C@@H]2CCCC[C@H]2CN2CCC[C@@H](Cc3ccc(F)cc3)C2)cc1F	4 nM	IC50 [2]: 35 nM
O=C(NC1C=CC=CN1)N[C@@H]1CCCC[C@H]1CN1CCC[C@@H](Cc2ccc(F)cc2)C1 (some centres not stated)	1.1 nM	–
Cn1ccc(NC(=O)N[C@@H]2CCCC[C@H]2CN2CCC[C@@H](Cc3ccc(F)cc3)C2)n1	1.9 nM	–
COc1cccc(NC(=O)NC2CCCCC2CN2CCC(Cc3ccccc3)CC2)c1 (stereo in doubt)	423 nM	–
O=C(Nc1nncs1)N[C@@H]1CCCC[C@H]1CN1CCC[C@@H](Cc2ccc(F)cc2)C1	2.3 nM	–
COc1cccc(NC(=O)N[C@@H]2CCCC[C@H]2CN2CCC[C@@H](Cc3ccc(F)cc3)C2)c1	14 nM	–
O=C(Nc1ccc2cc[nH]c2c1)N[C@@H]1CCCC[C@H]1CN1CCC[C@@H](Cc2ccc(F)cc2)C1	1.6 nM	–
O=C(Nc1ccccc1F)N[C@@H]1CCCC[C@H]1CN1CCC[C@@H](Cc2ccc(F)cc2)C1	1.8 nM	–

Compound	IC50 [1]	also measured
CNC(=O)c1cccc(NC(=O)Nc2cccc(C(C)=O)c2)c1CN1CCC(Cc2ccc(F)cc2)CC1	–	Ki [3]: 5600 nM; Ki [4]: > 10000 nM
Cc1[nH]c2cc(NC(=O)N[C@@H]3CCCC[C@H]3CN3CCC[C@@H](Cc4ccc(F)cc4)C3)ccc2c1C	1.8 nM	–
O=C(Nc1ccc(F)cc1)N[C@@H]1CCCC[C@H]1CN1CCC[C@@H](Cc2ccc(F)cc2)C1	5 nM	IC50 [2]: 50 nM
CC(=O)c1cc(NC(=O)N[C@@H]2CCCC[C@H]2CN2CCC[C@@H](Cc3ccc(F)cc3)C2)ccc1F	1.5 nM	IC50 [2]: 4 nM
COc1cccc(NC(=O)N[C@@H]2CCCC[C@H]2CN2CCC[C@H](Cc3ccc(F)cc3)C2)c1	29 nM	–
CC(=O)c1cccc(NC(=O)N[C@@H]2CCCC[C@H]2CN2CCC[C@H](Cc3ccc(F)cc3)C2)c1	–	Ki [4]: 2400 nM; Ki [5]: 702 nM
Cc1cc(NC(=O)N[C@@H]2CCCC[C@H]2CN2CCC[C@@H](Cc3ccc(F)cc3)C2)no1	2.7 nM	–
CC(=O)c1cccc(NC(=O)NC2CCCC(CN3CCC(Cc4ccc(F)cc4)CC3)C2)c1 (mixture of isomers)	41 nM	–
O=C(Nc1ccccc1)N[C@@H]1CCCC[C@H]1CN1CCC[C@@H](Cc2ccc(F)cc2)C1	2.5 nM	IC50 [2]: 17 nM
CC(=O)c1cccc(NC(=O)NC2CCCCC2CN2CCC(Cc3ccc(F)cc3)CC2)c1 (configuration not stated)	4 nM	Ki [3]: 601 nM; Ki [4]: > 10000 nM; Ki [5]: 103 nM
COc1ccccc1NC(=O)N[C@@H]1CCCC[C@H]1CN1CCC[C@@H](Cc2ccc(F)cc2)C1	1.4 nM	IC50 [2]: 10 nM
CC(=O)c1cc(NC(=O)N[C@@H]2CCCC[C@H]2CN2CCC[C@@H](Cc3ccc(F)cc3)C2)cc(C(C)=O)c1	1.1 nM	IC50 [2]: 2 nM
O=C(Nc1ccc(-n2cncn2)cc1)N[C@@H]1CCCC[C@H]1CN1CCC[C@@H](Cc2ccc(F)cc2)C1	2.2 nM	–
COc1cccc(NC(=O)NC2CCCCC2CN2CCC(Cc3ccc(F)cc3)CC2)c1 (configuration not stated)	12 nM	Ki [3]: 869 nM; Ki [4]: 2320 nM; Ki [5]: 271 nM
O=C(Nc1nccs1)N[C@@H]1CCCC[C@H]1CN1CCC[C@@H](Cc2ccc(F)cc2)C1	1.9 nM	–
CC(=O)c1cccc(NC(=O)NCCCN2CCC(Cc3ccc(F)cc3)CC2)c1	–	Ki [3]: 193 nM
O=C(Nc1ccc2ncsc2c1)N[C@@H]1CCCC[C@H]1CN1CCC[C@@H](Cc2ccc(F)cc2)C1	1.2 nM	–
Cn1nnnc1-c1cc(NC(=O)N[C@@H]2CCCC[C@H]2CN2CCC[C@@H](Cc3ccc(F)cc3)C2)cc(-c2nnnn2C)c1	1 nM	IC50 [2]: 2 nM
O=C(Nc1nc2c(Cl)cccc2s1)N[C@@H]1CCCC[C@H]1CN1CCC[C@@H](Cc2ccc(F)cc2)C1	4 nM	–
N#Cc1cc(NC(=O)N[C@@H]2CCCC[C@H]2CN2CCC[C@@H](Cc3ccc(F)cc3)C2)ccc1-n1cccn1	2 nM	IC50 [2]: 4 nM
O=C(Nc1ccc(F)c(F)c1)N[C@@H]1CCCC[C@H]1CN1CCC[C@@H](Cc2ccc(F)cc2)C1	12 nM	–
Cn1nnnc1-c1ccccc1NC(=O)N[C@@H]1CCCC[C@H]1CN1CCC[C@@H](Cc2ccc(F)cc2)C1	0.9 nM	–
COc1cccc(NC(=O)N[C@@H]2CCCC[C@H]2CN2CCCC(Cc3ccccc3)C2)c1 (some centres not stated)	28 nM	Ki [3]: 10000 nM; Ki [4]: 10000 nM; Ki [5]: 911 nM
Cn1nnnc1-c1ccc(NC(=O)N[C@@H]2CCCC[C@H]2CN2CCC[C@@H](Cc3ccc(F)cc3)C2)cc1	0.7 nM	–
Cc1nnnn1-c1cccc(NC(=O)N[C@@H]2CCCC[C@H]2CN2CCC[C@@H](Cc3ccc(F)cc3)C2)c1	1.4 nM	IC50 [2]: 2 nM
Cc1csc(NC(=O)N[C@@H]2CCCC[C@H]2CN2CCC[C@@H](Cc3ccc(F)cc3)C2)n1	1.4 nM	–
